Laboratory results: paper PMC11590664 (European journal of medicinal chemistry, 2023)

Assays:
[1] = system: HEK-293 cells; assay: Cytotoxicity / viability assay, HEK-293; type: cell-based; conditions: Homo sapiens, HEK293, read-out: HEK-293 IC50
In short: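 HEK-293 cells were grown in medium per the provider's instructions with 100 units/mL penicillin and 100 μg/mL streptomycin, at 37 °C in 5 % CO2. Log-phase cells were seeded at 5000 per well, left 24 h, then exposed in triplicate to a range of test compound concentrations for 72 h. Resazurin was added for 4–6 h and fluorescence read. Values are relative to DMSO vehicle, with IC50 from a variable-slope normalized-response fit. Each compound was tested at least three times.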

[2] = target: KIT (Homo sapiens, UniProt P10721); assay: KINOMEscan site-directed competition binding assay, KIT; conditions: 4.5 nM compound, 97 kinase panel
In short: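 Competition binding read by qPCR against DNA-tagged kinases. Streptavidin magnetic beads loaded with biotinylated ligand (30 min, RT), biotin-blocked and washed. Kinase, beads and test compound (diluted from 100x DMSO stocks) combined in 20 % SeaBlock, 0.17x PBS, 0.05 % Tween 20, 6 mM DTT; 1 h RT with shaking. […] Kinase in eluate quantified by qPCR.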

[3] = system: phosphorylation of FLT3 and ERK in MOLM14 cells; assay: Western blot, MOLM14 cells; type: cell-based, human; conditions: 2 h
In short: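 Cells kept at 37 °C under 5 % CO2. Total cell lysates separated by SDS-PAGE and transferred to nitrocellulose. Membranes probed with primary antibodies to pFLT3 Y842, total FLT3, pERK, total ERK and GAPDH, then with secondary antibodies, and imaged.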

Chain of KIT (P10721 26-976): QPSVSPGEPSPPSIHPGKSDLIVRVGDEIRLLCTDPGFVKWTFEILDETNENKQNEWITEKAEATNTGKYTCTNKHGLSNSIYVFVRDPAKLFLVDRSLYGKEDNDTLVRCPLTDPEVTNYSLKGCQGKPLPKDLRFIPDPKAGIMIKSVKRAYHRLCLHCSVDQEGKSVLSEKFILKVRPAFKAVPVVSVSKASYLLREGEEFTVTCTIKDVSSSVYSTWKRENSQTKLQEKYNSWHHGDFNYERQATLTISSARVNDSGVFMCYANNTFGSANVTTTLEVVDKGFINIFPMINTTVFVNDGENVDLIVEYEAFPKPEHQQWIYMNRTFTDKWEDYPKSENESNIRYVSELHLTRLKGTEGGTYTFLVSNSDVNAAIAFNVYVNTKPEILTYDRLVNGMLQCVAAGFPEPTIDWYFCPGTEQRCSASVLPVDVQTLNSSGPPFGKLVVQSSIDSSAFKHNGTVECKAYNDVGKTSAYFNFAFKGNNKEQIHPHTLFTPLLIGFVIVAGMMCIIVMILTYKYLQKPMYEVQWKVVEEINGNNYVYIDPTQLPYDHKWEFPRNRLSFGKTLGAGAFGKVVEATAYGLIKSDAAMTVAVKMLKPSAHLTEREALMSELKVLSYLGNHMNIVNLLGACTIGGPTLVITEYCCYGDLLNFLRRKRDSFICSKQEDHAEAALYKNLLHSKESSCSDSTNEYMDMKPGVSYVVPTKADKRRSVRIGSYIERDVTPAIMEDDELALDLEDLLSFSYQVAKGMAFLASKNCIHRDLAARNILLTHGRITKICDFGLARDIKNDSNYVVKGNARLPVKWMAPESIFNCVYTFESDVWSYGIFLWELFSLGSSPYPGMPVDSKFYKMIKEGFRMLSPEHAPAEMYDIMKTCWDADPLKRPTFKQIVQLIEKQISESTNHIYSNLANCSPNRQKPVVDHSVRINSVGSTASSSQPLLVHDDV

| SMILES | IC50 [1] [nM] | binding affinity with KIT [2] | inhibitory effects on the phosphorylation of FLT3 and ERK ([3]; 1X IC50 (4.5 nM)) | inhibitory effects on the phosphorylation of FLT3 and ERK ([3]; 10X IC50) |
| --- | --- | --- | --- | --- |
| COc1ccc(Nc2cccc(-c3cnc4cc(-c5cnn(C)c5)ccn34)n2)cc1OC [Compound 20, N-(3,4-dimethoxyphenyl)-6-(7-(1-methyl-1H-pyrazol-4-yl)imidazo [1,2-a]pyridin-3-yl)pyridin-2-amine] | > 1000 | – | – | – |
| Cn1cc(-c2ccn3c(-c4cccc(Nc5ccc(S(C)(=O)=O)cc5)n4)cnc3c2)cn1 [Compound 24, 6-(7-(1-methyl-1H-pyrazol-4-yl)imidazo [1,2-a]pyridin-3-yl)-N-(4-(methylsulfonyl)phenyl)pyridin-2-amine] | > 1000 | minimal binding affinity | noticeable signal downregulation | nearly complete signal downregulation |
| COc1cc(Nc2cccc(-c3cnc4cc(-c5ccc(S(C)(=O)=O)cc5)ccn34)n2)cc(OC)c1OC [Compound 42, 6-(7-(4-(methylsulfonyl)phenyl)imidazo [1,2-a]pyridin-3-yl)-N-(3,4,5-trimethoxyphenyl)pyridin-2-amine] | > 1000 | – | – | – |
